The values below come from ChEMBL document CHEMBL5143543, “Synthesis and evaluation of enantiomers of hydroxychloroquine against SARS-CoV-2 in vitro” (Bioorg Med Chem, 2022).

Structures are written as SMILES. pEC50: −log10 of the molar value. The source made the active and inactive calls. The calls are words filed in the database; no cut-off is given here.

By pEC50 is commonly meant the negative decadic logarithm of the EC50, by convention in mol/L.

The subject of series [1] is SARS-CoV-2. The series can be described thus: Antiviral activity against SARS-CoV-2 infected in Vero E6 cells assessed as virus-induced cytopathic effect at 40 uM measured after 48 hrs by CCK-8 assay. The format is functional, organism-based. To be noted: Severe acute respiratory syndrome coronavirus 2. (Protection from cytopathic effect is a common read-out in antiviral testing.)

Series [2] concerns SARS-CoV-2. Put plainly: Antiviral activity against SARS-CoV-2 infected in Vero E6 cells assessed as viral RNA level measured after 48 hrs by RT-PCR analysis. In kind it is functional, organism-based. The following applies: Severe acute respiratory syndrome coronavirus 2, Vero C1008, 48 h.
The nature of series [3]: Toxicity in mouse assessed as death at 230 mg/kg, po measured after 9 days. The format is organism-based. To be noted: in vivo, 216 h, time 9 day. The method in brief: (§1)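 Male and female mice (25 g; n = 8 per group; vehicle-control and test groups) were fasted overnight. Compounds were given as sulfate salts in physiological saline, intragastrically at 230 mg/kg twice a day; controls received saline. Survival was followed by day post dosing, in a double-dose acute toxicity assay.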

Series [4] has as its system SARS-CoV-2. Put plainly: Antiviral activity against SARS-CoV-2 infected in Vero E6 cells assessed as virus-induced cytopathic effect at 5 uM measured after 48 hrs by CCK-8 assay. The format is functional, organism-based. The following applies: Severe acute respiratory syndrome coronavirus 2.
A short description of series [5]: Toxicity in mouse assessed as death at 230 mg/kg, po measured after 7 days. In kind it is organism-based. To be noted: in vivo, 168 h, time 7 day. The method, boiled down: as §1
Series [6] can be described thus: Toxicity in mouse assessed as death at 230 mg/kg, po measured after 12 days. The format is organism-based. The following applies: in vivo, 288 h, time 12 day. The method, boiled down: as §1

Turning to `CCN(CCO)CCC[C@@H](C)Nc1ccnc2cc(Cl)ccc12.O=S(=O)(O)O`, the result in series [1] was Active. The pEC50 in series [2] is 5.27. Besides, the Activity result in series [3] was “Toxic”.

`CCC(CC)COC(=O)[C@H](C)N[P@](=O)(OC[C@H]1O[C@@](C#N)(c2ccc3c(N)ncnn23)[C@H](O)[C@@H]1O)Oc1ccccc1`: in series [4], the outcome was Active.

For the molecule `CCN(CCO)CCCC(C)Nc1ccnc2cc(Cl)ccc12.O=S(=O)(O)O` (racemic) [HYDROXYCHLOROQUINE SULFATE], the outcome in series [1] was Active. Further, the pEC50 in series [2] was 5.29. For the same molecule, in series [5], the Activity result is listed as “Toxic”.

Take `CCN(CCO)CCC[C@H](C)Nc1ccnc2cc(Cl)ccc12.O=S(=O)(O)O`: in series [1], the outcome was Active. In series [2], the pEC50 was 5.52. Further, the Activity entry in series [6] is “Non-Toxic”.
